High-throughput results from PubChem BioAssay.
STAT1 act = increases IFN-gamma driven STAT1 reporter signal; NIH 3T3 STAT1-luciferase reporter, luminescence; 100% = IFN-gamma alone, no compound; activation (% of control), % at 5.5 µM; 200,000 tested, 2.6% active; AID 932;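 active = activation above the screen-wide mean activation plus 3 SD, cut at about 130% in these data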
FLuc stim CS = firefly luciferase counter-screen for stimulation assays; 200,000 tested, under 10 active; ATPlite luciferase biochemical, luminescence, 10 min; 0 = ATP-free wells, 1 = DMSO control; P08659; activation factor at 10 µM;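 active = luciferase activation factor, scaled between plate controls, of at least 2 with compound at 10 µM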
Target sequence (P08659 whole entry, looked up): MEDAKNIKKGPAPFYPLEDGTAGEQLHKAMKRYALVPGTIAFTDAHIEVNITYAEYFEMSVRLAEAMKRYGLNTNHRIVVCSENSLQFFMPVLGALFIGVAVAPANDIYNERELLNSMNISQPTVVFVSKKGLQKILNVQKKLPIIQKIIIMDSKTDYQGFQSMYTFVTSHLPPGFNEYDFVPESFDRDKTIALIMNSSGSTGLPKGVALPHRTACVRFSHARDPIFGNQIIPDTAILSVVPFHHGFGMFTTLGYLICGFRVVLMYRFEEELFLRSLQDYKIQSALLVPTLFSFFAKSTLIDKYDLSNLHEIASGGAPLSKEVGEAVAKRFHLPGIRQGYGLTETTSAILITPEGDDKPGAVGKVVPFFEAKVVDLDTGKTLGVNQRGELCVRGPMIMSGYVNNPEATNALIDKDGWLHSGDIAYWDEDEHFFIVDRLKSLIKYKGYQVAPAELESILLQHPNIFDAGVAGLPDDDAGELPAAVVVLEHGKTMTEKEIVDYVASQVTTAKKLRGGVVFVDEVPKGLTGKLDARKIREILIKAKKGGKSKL
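Material: luciferase plus luciferin reagent, cell-free. Medium: PBS buffer for ATP. Also added: ATP substrate, dispensed from a 10.24 µM working solution in PBS. Doses: test compounds dosed from 2 mM stocks in 100% DMSO. Incubation: 10 min post-reagent at room temperature. Technique: light output (luminescence). Read-out basis: luminescence gain marking luciferase activators.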
NF-kB expr up = raises NF-kB expression in human neuronal cells | NF-kB reporter expression; active compounds read high | fold change at 12.5 µM | 190,000 tested, 1.6% active; in the data active = fold change above about 3.3
APP 5'UTR act = activates APP 5'UTR luciferase reporter | activation, % at 2 µM | 190,000 tested, 1% active | SH-SY5Y APP 5'UTR luciferase reporter, luminescence; zero percent = DMSO vehicle wells;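 active = activation above a set limit, based on mean plus 3 SD of controls, cut at about 140% in these data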
Pf gametocyte = inhibitors of late stage P. falciparum gametocyte viability; P. falciparum stage V gametocytes, ATP luminescence, 24 h; inhibition, % at 10.9 µM; 150,000 tested, 0.065% active;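 active = inhibition above the mean plus 3 SD of compounds within the control limits, set per campaign, cut at about 38% in these data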
FLuc inhib CS = inhibits firefly luciferase, flagging false hits in luciferase inhibition screens; ATPLite firefly luciferase biochemical luminescence, 10 min; inhibition, % at 10 µM; 200,000 tested, 1.5% active;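 active = inhibition above about 50% when tested at 10 µM, limit read from the data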
STAT1 activ conf = confirmation of STAT1 signaling activators | shares compounds with STAT1 act | NIH 3T3 STAT1-luciferase reporter, IFN-gamma potentiation, luminescence; 100% = IFN-gamma EC80 alone, no compound | activation (% of control), % at 5.7 µM | 1,200 tested, 97% active | AID 1262;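 active = activation above a set limit carried over from the earlier primary STAT1 screen, cut at about 140% in these data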
NFkB act STAT1ct = activates NF-kappaB, counter-screen to STAT1 activators. HEK293T NF-kB luciferase reporter, TNF-alpha stimulated, luminescence; 100% = TNF-alpha with vehicle only. AID 1306. activation (% of control), % at 5.7 µM. 1,200 tested, 43% active. shares compounds with STAT1 act;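 active = activation above the mean of solvent-only control wells plus 3 SD, set per campaign, cut at about 130% in these data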;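 also: TNF-alpha given at a submaximal dose yielding about 80% of full reporter signal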
STAT3 act 2 = human STAT3 activation in STAT1 activator counter-screen | shares compounds with STAT1 act | U3A cells STAT3-luciferase reporter, IL-6, luminescence; cells lack STAT1; 100 = IL-6 alone, no compound effect | activation (% of control), % at 5.7 µM | 1,200 tested, 46% active;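 active = activation above the solvent-only control well mean plus 3 SD, set per plate batch, cut at about 110% in these data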;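 also: higher means more STAT3 reporter activation so hits are non-selective activators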
Large screens that a line does not name were inactive (follow-up assays come after a bar, where shown). Compounds with a hit are over-represented: about 3.5% of the library has one in this group of screens.

CCOC(=O)c1sc(NC(=O)Nc2ccc(F)cc2)nc1C	STAT1 act 160, NF-kB expr up 5.3, FLuc inhib CS 59 | STAT1 activ conf 236 | NFkB act STAT1ct 135 | STAT3 act 2 112
Cc1ccccc1/C(N)=N/OC(=O)c1ccc(F)cc1	STAT1 act 183.0, FLuc inhib CS 92.5 (no result: NF-kB expr up) | STAT1 activ conf 174.1 | NFkB act STAT1ct 135.3 | STAT3 act 2 inactive
O=C(CCCc1ccccc1)N1CCc2ccccc21	STAT1 act 180, NF-kB expr up 7.7, FLuc inhib CS 52 | STAT1 activ conf 221 | NFkB act STAT1ct 137 | STAT3 act 2 115
C=CCNC(=S)Nc1ccc(Br)cc1F	none
CC(C)C(=O)OCC(=O)Nc1ccc(N=Nc2ccccc2)cc1	STAT1 act 151, NF-kB expr up 5.1, APP 5'UTR act 170 | STAT1 activ conf 184 | NFkB act STAT1ct 140 | STAT3 act 2 117
COc1cc(/C=N/O)ccc1OCc1ccccc1Cl	STAT1 act 182, NF-kB expr up 7.2, APP 5'UTR act 186 | STAT1 activ conf 191 | NFkB act STAT1ct inactive | STAT3 act 2 120
CCOC(=O)N1CCC(N2CCN(S(=O)(=O)c3ccc4ccccc4c3)CC2)CC1	none (no result: Pf gametocyte)
O=C(/C=C/c1ccccc1)Nc1ccc(N2CCCCC2)cc1	STAT1 act 151 | STAT1 activ conf 168 | NFkB act STAT1ct inactive | STAT3 act 2 inactive
O=c1/c(=C/c2ccccn2)sc2nc3ccccc3n12	STAT1 act 184, NF-kB expr up 4.8, FLuc inhib CS 76 | STAT1 activ conf 289 | NFkB act STAT1ct 138 | STAT3 act 2 158
Cc1cccc(NC(=O)Cn2c([N+](=O)[O-])cnc2C)c1C	none (no result: Pf gametocyte)
COC(=O)COc1ccc(C(=O)Cn2c(NCCCO)nc3ccccc32)cc1	none (no result: STAT1 act, FLuc stim CS, NF-kB expr up, APP 5'UTR act, FLuc inhib CS)
O=C(O)c1ccc(N2CC3CC(C2)c2cccc(=O)n2C3)c(NC(=S)Nc2ccc(Cl)cc2Cl)c1 (configuration not stated)	none
CC(C)CC(=O)Nc1ccc2c(c1)oc1ccccc12	STAT1 act 152, NF-kB expr up 6.1, APP 5'UTR act 173 (no result: Pf gametocyte) | STAT1 activ conf 190 | NFkB act STAT1ct 134 | STAT3 act 2 inactive
O=C(Nc1ccc(Cl)cc1Cl)NC1CCCC1	none
CCC(=O)Oc1ccc(C(=O)Nc2cccc(C(=O)NC(C)(C)C)c2)cc1	none
CS(=O)(=O)N1CCN(c2ccc([N+](=O)[O-])c(SCc3ccco3)c2)CC1	none
Brc1ccc(-c2nnc(-c3ccccc3Br)o2)cc1	STAT1 act 164, APP 5'UTR act 169 (no result: Pf gametocyte) | STAT1 activ conf 216 | NFkB act STAT1ct 138 | STAT3 act 2 inactive
COCCCNC(=S)N/N=C/c1ccc2c(c1)OCO2	none (no result: STAT1 act, FLuc stim CS, NF-kB expr up, APP 5'UTR act, FLuc inhib CS)
S=C(Nc1ccc(Cl)cc1)N1CCCCC1	none (no result: Pf gametocyte)
Cc1ccc(CNC(=O)c2ccccc2-n2cnnn2)cc1	none (no result: STAT1 act, FLuc stim CS, NF-kB expr up, APP 5'UTR act, FLuc inhib CS)
Clc1ccc(-c2nnc(-c3ccccc3Cl)o2)cc1	STAT1 act 161, NF-kB expr up 5.3, APP 5'UTR act 202, FLuc inhib CS 74 | STAT1 activ conf 218 | NFkB act STAT1ct inactive | STAT3 act 2 inactive
O=c1[nH]c(-c2ccccn2)nc2sc(-c3ccccc3)cc12	STAT1 act 297.6 | STAT1 activ conf 473.2 | NFkB act STAT1ct 225.0 | STAT3 act 2 119.5
O=C1C=C(c2ccc(F)c(Cl)c2)C[C@@H](c2ccc(F)cc2)C1	none (no result: STAT1 act, FLuc stim CS, NF-kB expr up, APP 5'UTR act, FLuc inhib CS)
O=C(NC1CCCCC1)C1CCCN(c2nnnn2-c2ccccc2)C1 (configuration not stated)	none (no result: Pf gametocyte)
Oc1ccc(-c2csc(-c3ccccc3)n2)cc1O	STAT1 act 151, NF-kB expr up 6.3 (no result: Pf gametocyte) | STAT1 activ conf 166 | NFkB act STAT1ct inactive | STAT3 act 2 inactive
CCCCn1cnc2c(sc3nc4c(cc32)CSC(C)(C)C4)c1=O	STAT1 act 152, APP 5'UTR act 166 | STAT1 activ conf 208 | NFkB act STAT1ct 134 | STAT3 act 2 inactive
CCCC1(C(=O)OCC)NC(c2ccc(O)cc2)C2C(=O)N(c3cccc(C(C)=O)c3)C(=O)C21 (configuration not stated)	none (no result: STAT1 act, FLuc stim CS, NF-kB expr up, APP 5'UTR act, FLuc inhib CS)
O=C(Nc1ccc(N2CCOCC2)c(Cl)c1)c1c(F)c(F)c(F)c(F)c1F	none
Cc1nc2ccc3nc(NC(=O)C4COc5ccccc5O4)sc3c2s1 (configuration not stated)	none (no result: Pf gametocyte)
O=C(CS(=O)CC(=O)N(c1cccc(F)c1)C(C(=O)NC1CCCCC1)c1ccco1)Nc1ccc(F)cc1 (configuration not stated)	none
O=C(NCCC1=CCCCC1)c1ccc([N+](=O)[O-])cc1	STAT1 act 151, NF-kB expr up 4.8, APP 5'UTR act 160 | STAT1 activ conf 189 | NFkB act STAT1ct inactive | STAT3 act 2 160
COC(=O)/C=c1/sc2nc3ccccc3n2c1=O	none (no result: Pf gametocyte)
Cc1ccc(C2=Nc3cccnc3C(c3ccccc3)=NN2)cc1	STAT1 act 156 | STAT1 activ conf 202 | NFkB act STAT1ct 143 | STAT3 act 2 115
Cc1ccc(NC(=O)c2ccn(C)n2)c(Br)c1	STAT1 act 155, NF-kB expr up 7, APP 5'UTR act 142 | STAT1 activ conf 198 | NFkB act STAT1ct inactive | STAT3 act 2 inactive
Nc1ccc(C(=O)OCc2nc3cc4ccccc4cc3[nH]2)cc1	none
O=C1C=C(c2cccc(Br)c2)C[C@@H](c2ccc(Cl)cc2)C1	none (no result: STAT1 act, FLuc stim CS, NF-kB expr up, APP 5'UTR act, FLuc inhib CS)
CCCCCOC(=O)c1[nH]c2c(c1C)C(=O)C(C(=O)OC)C(C)C2 (configuration not stated)	none
CC(=O)Nc1ccc(N=Nc2ccccc2)cc1	STAT1 act 152, NF-kB expr up 5.3 | STAT1 activ conf 188 | NFkB act STAT1ct inactive | STAT3 act 2 inactive
CCOC(=O)C1(Cc2ccccc2Cl)CCN(C(=O)CN2CCOC2=O)CC1	STAT1 act 160 (no result: NF-kB expr up) | STAT1 activ conf 172 | NFkB act STAT1ct 142 | STAT3 act 2 117
O=C(NC(c1ccccc1)c1ccccc1)C1CCCO1 (configuration not stated)	none
O=C(CCc1ccccc1)Nc1cc2c(cc1Cl)OCCO2	STAT1 act 157.5 (no result: Pf gametocyte) | STAT1 activ conf 181.1 | NFkB act STAT1ct 139.4 | STAT3 act 2 115.2
